From ChEMBL document CHEMBL1123755, “Conformationally defined adrenergic agents. 5. Resolution, absolute configuration, and pharmacological characterization of the enantiomers of 2-(5,6-dihydroxy-1,2,3,4-tetrahydro-1-naphthyl)imidazoline: a potent agonist at alpha-adrenoceptors” (J Med Chem, 1987)

What was measured:
[1] = Ratio of ED50 of norepinephrine to that in PBZ-DSV; assay type: functional
Procedure, shortened: (§1)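 Dog saphenous vein strips in Krebs buffer (pH 7.40, 95% O2/5% CO2, 37 °C), 2 g preload, isometric contraction. After equilibration and maximal NE (10⁻⁴ M) contraction, washed 60 min, exposed to PBZ 10⁻⁷ M for 30 min, washed 60 min. Control cumulative NE curve, then after 45–60 min washout, cumulative agonist curve. Molar ED50; index = ED50 NE / ED50 compound; Emax as % of NE maximum.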

[2] = Ratio of ED50 of norepinephrine to that in rabbit aorta.; assay type: functional
Procedure, shortened: (§2)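 Helical rabbit aortic strip in 10-mL bath of Krebs buffer (pH 7.4, 37 ± 0.5 °C), 2 g initial tension, force-transducer contraction. Cumulative dose–response to NE (10⁻⁸ to 10⁻³ M), each dose to plateau. Washed every 10–15 min for 60–90 min and reset to 2 g before the test compound series. Molar ED50; index = ED50 NE / ED50 compound; Emax as % of NE maximum.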

[3] = E max value expressed as percent maximum response of the tissue(rabbit aorta) to norepinephrine; assay type: tissue-based; procedure, shortened: as §2
[4] = molecular target: T1, Adrenergic receptor alpha-1 (Rattus norvegicus, UniProt P15823+P23944+P43140); assay: Binding affinity for alpha-1 adrenergic receptor in rat liver using [3H]prazosin.
T1 sequence (P15823 whole entry): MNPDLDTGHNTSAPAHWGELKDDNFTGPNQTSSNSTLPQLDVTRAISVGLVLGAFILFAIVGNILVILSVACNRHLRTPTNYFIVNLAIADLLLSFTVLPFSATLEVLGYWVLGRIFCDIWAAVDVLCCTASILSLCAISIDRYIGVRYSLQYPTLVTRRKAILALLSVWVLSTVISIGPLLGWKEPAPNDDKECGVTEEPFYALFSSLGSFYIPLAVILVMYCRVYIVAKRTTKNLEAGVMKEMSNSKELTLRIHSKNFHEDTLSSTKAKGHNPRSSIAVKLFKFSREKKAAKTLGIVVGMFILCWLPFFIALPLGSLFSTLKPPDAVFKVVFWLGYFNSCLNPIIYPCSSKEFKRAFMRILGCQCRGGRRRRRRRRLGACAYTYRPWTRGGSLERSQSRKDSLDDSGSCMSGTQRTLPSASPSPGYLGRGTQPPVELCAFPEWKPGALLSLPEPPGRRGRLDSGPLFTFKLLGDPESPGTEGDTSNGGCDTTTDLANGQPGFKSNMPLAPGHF
T1 sequence (P23944 whole entry): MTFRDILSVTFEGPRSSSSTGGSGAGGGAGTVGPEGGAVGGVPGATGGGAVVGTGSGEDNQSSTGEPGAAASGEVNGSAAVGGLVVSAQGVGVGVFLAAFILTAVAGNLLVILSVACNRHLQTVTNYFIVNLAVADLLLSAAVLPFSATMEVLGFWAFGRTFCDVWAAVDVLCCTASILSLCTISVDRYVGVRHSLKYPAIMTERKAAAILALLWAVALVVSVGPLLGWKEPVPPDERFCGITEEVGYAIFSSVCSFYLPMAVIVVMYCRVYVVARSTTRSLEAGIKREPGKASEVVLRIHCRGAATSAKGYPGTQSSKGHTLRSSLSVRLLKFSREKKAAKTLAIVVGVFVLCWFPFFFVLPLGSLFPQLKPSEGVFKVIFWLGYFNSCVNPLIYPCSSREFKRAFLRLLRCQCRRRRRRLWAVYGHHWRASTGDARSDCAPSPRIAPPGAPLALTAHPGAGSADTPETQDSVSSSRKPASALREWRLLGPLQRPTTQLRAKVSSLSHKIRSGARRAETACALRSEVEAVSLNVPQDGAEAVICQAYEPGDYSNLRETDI
T1 sequence (P43140 whole entry): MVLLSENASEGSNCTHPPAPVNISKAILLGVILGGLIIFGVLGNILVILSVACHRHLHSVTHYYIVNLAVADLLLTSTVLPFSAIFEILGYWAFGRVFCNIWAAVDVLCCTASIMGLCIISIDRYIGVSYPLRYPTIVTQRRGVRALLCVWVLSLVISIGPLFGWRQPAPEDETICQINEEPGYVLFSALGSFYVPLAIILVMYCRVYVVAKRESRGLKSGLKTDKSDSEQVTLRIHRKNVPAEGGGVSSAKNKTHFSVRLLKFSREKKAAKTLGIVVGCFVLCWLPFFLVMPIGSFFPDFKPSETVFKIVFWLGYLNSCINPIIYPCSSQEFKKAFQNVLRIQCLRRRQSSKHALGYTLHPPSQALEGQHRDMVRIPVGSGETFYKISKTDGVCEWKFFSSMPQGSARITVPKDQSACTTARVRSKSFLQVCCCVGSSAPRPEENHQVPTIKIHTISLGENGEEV
Procedure, shortened: (§3)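 Pooled male Sprague–Dawley rat liver membranes (50–150 µg/mL protein) in 50 mM Tris-HCl pH 7.7. [3H]prazosin, 50 min at 25 °C, 1.0 mL final volume; nonspecific binding with phentolamine 10⁻⁵ M. GF/B filtration, scintillation counting. At least four concentrations (10⁻¹⁰–10⁻³ M) run in duplicate; IC50 by logit plot; Ki by Cheng–Prusoff.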

[5] = molecular target: T2, Adrenergic receptor alpha-2 (Rattus norvegicus, UniProt P22086+P19328+P22909); assay: Binding affinity for alpha-2 adrenergic receptor in rat cortex using [3H]rauwolscine.
T2 sequence (P22086 whole entry): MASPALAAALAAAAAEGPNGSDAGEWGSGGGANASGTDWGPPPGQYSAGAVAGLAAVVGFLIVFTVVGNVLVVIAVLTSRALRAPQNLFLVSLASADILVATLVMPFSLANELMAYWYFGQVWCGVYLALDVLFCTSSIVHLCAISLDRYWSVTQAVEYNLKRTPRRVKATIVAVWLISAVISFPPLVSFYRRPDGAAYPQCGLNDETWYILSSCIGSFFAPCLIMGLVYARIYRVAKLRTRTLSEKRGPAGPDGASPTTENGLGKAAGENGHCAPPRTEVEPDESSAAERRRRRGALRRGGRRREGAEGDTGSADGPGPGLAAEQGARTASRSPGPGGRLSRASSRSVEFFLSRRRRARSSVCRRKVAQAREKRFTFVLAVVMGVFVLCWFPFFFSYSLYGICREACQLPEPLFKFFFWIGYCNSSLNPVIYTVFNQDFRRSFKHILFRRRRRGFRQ
T2 sequence (P19328 whole entry): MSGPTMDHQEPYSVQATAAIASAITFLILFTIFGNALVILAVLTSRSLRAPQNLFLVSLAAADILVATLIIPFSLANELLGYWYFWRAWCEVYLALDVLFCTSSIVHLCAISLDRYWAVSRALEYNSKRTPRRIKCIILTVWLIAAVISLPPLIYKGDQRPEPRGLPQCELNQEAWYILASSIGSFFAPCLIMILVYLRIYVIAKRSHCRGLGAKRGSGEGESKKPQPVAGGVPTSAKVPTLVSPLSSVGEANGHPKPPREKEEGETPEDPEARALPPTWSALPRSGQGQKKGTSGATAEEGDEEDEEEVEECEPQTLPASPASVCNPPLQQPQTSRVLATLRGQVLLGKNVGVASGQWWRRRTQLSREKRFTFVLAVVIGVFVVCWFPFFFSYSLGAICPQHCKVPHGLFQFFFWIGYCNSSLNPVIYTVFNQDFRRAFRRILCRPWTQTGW
T2 sequence (P22909 whole entry): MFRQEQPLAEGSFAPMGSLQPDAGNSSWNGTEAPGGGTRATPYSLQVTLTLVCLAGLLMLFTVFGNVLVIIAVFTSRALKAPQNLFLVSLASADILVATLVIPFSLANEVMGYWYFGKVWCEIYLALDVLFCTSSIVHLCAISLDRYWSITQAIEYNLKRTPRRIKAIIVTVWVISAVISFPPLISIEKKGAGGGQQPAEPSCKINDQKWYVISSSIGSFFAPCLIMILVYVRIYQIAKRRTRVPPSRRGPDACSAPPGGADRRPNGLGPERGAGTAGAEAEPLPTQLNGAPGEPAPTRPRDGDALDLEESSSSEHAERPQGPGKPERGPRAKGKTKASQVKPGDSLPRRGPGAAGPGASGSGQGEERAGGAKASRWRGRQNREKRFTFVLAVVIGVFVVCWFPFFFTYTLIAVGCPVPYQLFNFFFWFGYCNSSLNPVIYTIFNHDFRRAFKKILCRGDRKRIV
Procedure, shortened: as §3, with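 “cerebral cortex” for “liver”, “[3H]rauwolscine, 2 h” for “[3H]prazosin, 50 min”, “0” for “25”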

[6] = E max value expressed as percent maximum response of the tissue(PBZ-DSV) to norepinephrine; procedure, shortened: as §1

Compound | Index [1] | Index [2] | E max [3] | Ki [4] [µM] | Ki [5] [µM] | E max [6]
Oc1ccc2c(c1O)CCC[C@H]2C1=NCCN1 | 248 | 29 | 128 | 0.523 | 0.00055 | 102
Oc1ccc2c(c1O)CCCC2C1=NCCN1 (racemic) | 184 | 13 | 114 |  |  | 102
Oc1ccc2c(c1O)CCC[C@@H]2C1=NCCN1 | 15.4 | 1 | 94 | 0.817 | 0.028 | 74
